Compound activity: PubChem, several laboratories
In the library only some 2.9% were active in any assay of this set; here they are far more common.
Efflux pump inh: inhibitors of Candida antifungal efflux pumps expressed in yeast. 0.44% of 330,000 active. inhibition, % at 10 µM. S. cerevisiae Candida pump triplex, Nile Red efflux;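 active means plate passing quality check with inhibition over a set limit, or well fluorescence over plate mean plus 4 SD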;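 further: Nile Red retained in pooled yeast measured as flow cytometry median fluorescence; 0% = buffer negative control and 100% = Enniatin B positive control; higher means more Nile Red kept so more efflux inhibition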
GalR3 antag: blocks the human galanin receptor 3; HEK293 GalR3-CNG cAMP membrane potential fluorescence; galR3 body fused to GalR1 C-terminus; inhibition, % at 3 µM; 0.44% of 360,000 active; AID 651719;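 active means inhibition above the screen-wide average plus 3 SD, cut at about 13% in these data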;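 further: forskolin and galanin both at EC90 stimulate the cells; cAMP rise reported by CNG channel membrane potential dye signal; 0% = forskolin plus galanin with DMSO and 100% = forskolin alone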
Target sequence (O60755 1-299 limits assumed): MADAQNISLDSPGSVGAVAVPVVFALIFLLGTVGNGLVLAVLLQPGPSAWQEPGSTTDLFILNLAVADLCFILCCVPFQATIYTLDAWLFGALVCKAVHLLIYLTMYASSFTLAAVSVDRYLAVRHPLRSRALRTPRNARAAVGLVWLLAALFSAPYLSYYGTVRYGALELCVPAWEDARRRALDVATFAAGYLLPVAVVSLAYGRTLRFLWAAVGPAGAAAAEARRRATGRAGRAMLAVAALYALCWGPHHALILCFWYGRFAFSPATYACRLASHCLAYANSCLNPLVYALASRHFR
MC4R antag cAMP: human MC4R antagonism in cAMP assay | MC4R-expressing cells, MTII-stimulated cAMP, LANCE TR-FRET | inhibition, % at 6.5 µM | 0.48% of 360,000 active;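 active means inhibition above its plate's cutoff, the mean of tested wells on that plate plus 3 SD, cut at about 29% in these data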;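 further: 0% = Melanotan II alone and 100% = Melanotan II plus saturating MCL0020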
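Test system: U2OS cells stably expressing human melanocortin 4 receptor (MC4R); also added: Melanotan II challenge; compound: 6.5 µM single dose; timing: 30-min compound preincubation, 1-h Melanotan II challenge, 1-h detection, room temperature; signal: Eu-cAMP/anti-cAMP TR-FRET, emission 671 nm; repeats: one well per compound, no replicates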
Calb FLC: C. albicans growth modulation with fluconazole | 0.57% of 300,000 active | C. albicans CaCi-2 (fluconazole-resistant clinical isolate) + fluconazole, Alamar Blue growth, 48 h | growth inhibition, % (no concentration beside the values);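 active means growth inhibition above about 58% in most replicates, limit read from the data, passing the limit was not always enough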;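 further: all wells also contain fluconazole at 8 µg/ml as a sub-toxic cotreatment; 0% = median of DMSO wells and 100% = median of geldanamycin control wells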
MC4R barr agon: activates human MC4R beta-arrestin recruitment; activation, % at 8.9 µM; U2OS MC4R beta-arrestin complementation, luminescence; percent of melanotan II response, DMSO zero; AID 540308; 0.98% of 360,000 active;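 active means activation above a per-plate cutoff, the mean activation of sample wells on that plate plus 3 SD, cut at about 8% in these data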
H9c2 TAG inh: inhibitors of triacylglycerol accumulation; H9c2 cells, Nile Red lipid (TAG) fluorescence; cells loaded with 200 µM oleic acid; inhibition, % at 12.5 µM; 0.66% of 230,000 active;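 active means pattern-corrected inhibition of lipid staining of at least 50% with the nuclear-stain viability signal not falling by more than 50%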;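 further: 0% = DMSO wells and 100% = triacsin C control wells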
TAG conf: triacylglycerol accumulation inhibition, confirmation; shares compounds with H9c2 TAG inh; H9c2 lipid accumulation, Nile Red fluorescence; cells loaded with 200 µM oleic acid; inhibition, % at 12.5 µM; 71% of 990 active;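 active means mean inhibition across replicates of 40% or more; inactive means mean inhibition below 40%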;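 further: plate controls were DMSO only wells for no effect and Triacsin C treated wells for full effect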
* hit, by the source's call; . = no result given.

SMILES	Efflux pump inh	GalR3 antag	MC4R antag cAMP	Calb FLC	MC4R barr agon	H9c2 TAG inh	TAG conf
CC(C)N1CC(O)=C(c2nc3ccccc3[nH]2)C1=N	0	-4	6	0	0	.	.
Cc1cccc2c(C(=O)N3CCN(c4ccccc4)CC3)cc(-c3ccncc3)nc12	0	-3	-16	34	-5	60*	77*
COC(=O)[C@]12CCCCC=C1N(Cc1cccc3ccccc13)C(=O)[C@H](CC(=O)NCc1ccc(C)o1)C2	.	-7	.	.	.	.	.
COc1ccc(-c2sc3ccc(N4CCOCC4)cc3c2C#Cc2ccsc2)cc1	1	0	5	.	-1	17	.
Nc1cc2c(cc1Br)[nH]c(=O)c1ccccc12	.	-5	-8	.	-1	77*	62*
Cc1nn(-c2ccc(Cl)cc2)c(=O)c2ccccc12	0	-5	6	30	-1	-1	.
O=C(Nc1cccc2ncccc12)c1ccc(Cl)cc1	0	-8	-1	8	0	71*	75*
COc1ccc(CN(C)C[C@@H]2OCCCC[C@H](C)Oc3ccc(NC(=O)Nc4ccc(F)cc4)cc3C(=O)N([C@H](C)CO)C[C@H]2C)cc1	.	-7	8	.	-2	63*	47*
OC(c1ccccc1)(c1ccccc1)C1CCN(CCCOc2cccc(F)c2)CC1	.	-9	.	.	.	.	.
CCCCCCCCN1C(=O)[C@@H](CC(=O)NCC23CC4CC(CC(C4)C2)C3)C[C@@]2(C(=O)OC)C1=C[C@H](C(C)(C)C)O[C@@H]2C	.	-4	.	.	.	.	.
NS(=O)(=O)c1ccc(-c2ccc(/C=C3\C(=O)Nc4ccccc43)o2)cc1	0	.	.	-4	.	.	.
COc1cc(OC)cc(C(=O)Nc2cc(NC(=O)c3ccco3)ccc2OC)c1	0	-1	-6	34	2	21	.
O=C1C=CC2(C=C1)O[C@H](Cc1ccccc1)[C@@H](Cc1ccccc1)O2	.	0	27	.	-2	76	.
Cc1cccc(-c2ccc3[nH]c4c(c3c2)CCN2C[C@@H]([C@H](C)O)[C@@H](N(C)C(=O)Nc3ccc(F)cc3)C[C@@H]42)c1	.	-6	14	.	0	50*	48*
Oc1[nH]c2ccccc2c1N=Nc1cccc(Cl)c1	0	-8	-4	-6	0	.	.
CCOC(=O)C1=CCN(S(=O)(=O)c2ccccc2F)C1c1ccc(F)cc1 (stereo not given)	.	-5	.	.	.	.	.
Cc1cccc(C(=O)N(NC(=O)Oc2ccccc2)C(C)(C)C)c1	0	-9	6	-56	0	.	.
CCCCNC(=O)CSc1nc2cc(OC)c(OC)cc2c(=O)n1Cc1ccc(OC)cc1	0	-6	4	3	-2	-8	.
COCCCn1cc(CN2CC(N3CCN(Cc4ccccc4F)CC3)CS2(=O)=O)nn1 (stereo not given)	.	-4	.	.	.	.	.
CCOC(=O)C1=CCN(S(=O)(=O)c2ccc(Cl)cc2)C1c1cccc(C)c1 (stereo not given)	.	-5	.	.	.	.	.
CN(c1ccccc1)S(=O)(=O)c1ccc(C(=O)Nc2nnc(C3CC3)s2)cc1	0	5	14	-7	1	2	.
C[C@@H]1CN([C@H](C)CO)C(=O)c2cccc(NC(=O)Nc3ccc(C(F)(F)F)cc3)c2O[C@H]1CN(C)S(=O)(=O)c1cccs1	0	-5	18	.	1	71*	63*
CCN(CC)CCn1c2c(c(SCC(=O)Nc3ccc(C)c(F)c3)nc1=O)CCCC2	0	-4	3	-5	-2	53*	19
C#CCN(C[C@H]1[C@H](OC(=O)NCC2CCCCC2)[C@H](OC(=O)NCC2CCCCC2)C[C@@H](C(=O)OC)[C@H]1C(=O)OC)S(=O)(=O)c1ccc(C)cc1	.	-6	2	.	2	82*	89*
C=CCN1C(=O)/C(=C2\SC(N3CCOCC3)=NC2=O)c2cc(Br)ccc21	0	-1	4	11	-1	58*	50*
CCn1c(COc2ccc(C(C)C)cc2)nnc1SCC(=O)Nc1nccs1	0	-3	1	8	0	57*	15
